Measured values published in ChEMBL document CHEMBL1127667, “Synthesis of benzo-fused benzodiazepines employed as probes of the agonist pharmacophore of benzodiazepine receptors” (J Med Chem, 1994).

Experiments:
[1] = biological target: GABA-A receptor; anion channel; experiment: In vitro inhibitory concentration of compound against benzodiazepine receptor from rat cerebral cortex using [3H]- flunitrazepam was evaluated; format: tissue-based
Outline: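 Rat cerebral cortex membranes prepared in 50 mM Tris-citrate, pH 7.4, washed three times. About 0.1 mg protein incubated with [3H]flunitrazepam (~1 nM final) and NaCl at 0-4 °C for 60 min. Bound ligand collected by GF/B filtration. IC50 taken from at least six inhibitor concentrations. Mean ± SEM of at least three determinations.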

[2] = biological target: T1, GABA-A receptor; anion channel (Mus musculus) (UniProt Q8BHJ7+P26048+Q8QZW7+P50571+Q9R0Y8+P22723+A2AMW3+P62812+Q9JLF1+P26049+P22933+Q9D6F4+P63080+P27681+P16305); experiment: In vivo activity of compound was evaluated against benzodiazepine receptor in mice; format: functional, organism-based
Outline: (§1)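 Adult male NIH/Swiss mice, groups of three to eight, given graded ip doses in diluted Emulphor/saline (1:9). Muscle relaxation tested on a wire at 12 min. PTZ given at 15 min: 80 mg/kg to test anticonvulsant action, 40 mg/kg to test proconvulsant action.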

[3] = biological target: T1, GABA-A receptor; anion channel (Mus musculus); experiment: In vivo activity against GABA-A benzodiazepine receptor in mice; format: functional, organism-based; parameters: unit not given here; outline: as §1
Mus musculus [4] = species: Mus musculus; experiment: Compound was tested for anticonvulsant effect in mice; format: functional
Outline: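 Male NIH/Swiss mice, 25-30 g, groups of three to eight, given graded ip doses in diluted Emulphor/saline (1:9) or vehicle. PTZ 80 mg/kg injected 15 min after dosing. Protection from PTZ-induced convulsions scored. ED50 derived from the dose-response.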

Mus musculus [5] = species: Mus musculus; experiment: Compound was tested for myorelaxant effect in mice; format: functional
Outline: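 Male NIH/Swiss mice, 25-30 g, groups of three to eight, dosed ip with graded amounts in diluted Emulphor/saline (1:9) or vehicle. At 12 min, mice were hung by the forepaws on a 1.5-mm wire 60 cm above the bench. Three falls within 1 min counted as muscle relaxation. ED50 derived from the dose-response.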

| Compound | IC50 [1] [nM] | further results |
| --- | --- | --- |
| CN1C(=O)CN=C(c2ccccc2)c2ccc3ccccc3c21 | > 1000 |  |
| CN1C(=O)CN=C(c2ccccc2F)c2c1ccc1ccccc21 | > 1000 |  |
| O=C1CN=C(c2ccccc2)c2c(ccc3ccccc23)N1 | > 1000 |  |
| CCOC(=O)c1ncc2[nH]c3ccc(OCc4ccccc4)cc3c2c1COC | 5 |  |
| C=Cc1ccc2c(c1)C(c1ccccc1)=NCC(=O)N2 | 24 | Activity [2]: Weak activity |
| CN1C(=O)CN=C(c2ccccc2)c2c1ccc1ccccc21 | > 1000 |  |
| O=C1CN=C(c2ccccc2)c2cc3ccccc3cc2N1 | 400 |  |
| CN1C(=O)CN=C(c2ccccc2)c2cc3ccccc3cc21 | > 1000 |  |
| CN1C(=O)CN=C(c2ccccc2)c2cc(Cl)c(Cl)cc21 | 40 | Activity [2]: Weak activity |
| O=C1CN=C(c2ccccc2)c2c(Cl)cccc2N1 | 320 | Activity [2]: 0 |
| CN1C(=O)CN=C(c2ccccc2F)c2c(Cl)cccc21 | 150 | Activity [2]: 0 |
| O=C1CN=C(c2ccccc2)c2cc(-c3ccccc3)ccc2N1 |  | Activity [3]: 781 |
| O=C1CN=C(c2ccccc2F)c2cc3ccccc3cc2N1 | > 1000 |  |
| O=C1CN=C(c2ccccc2F)c2ccc3ccccc3c2N1 | 120 |  |
| CN1C(=O)CN=C(c2ccccc2)c2cc(Cl)ccc21 |  | Activity [2]: 1.39 |
| O=C1CN=C(c2ccccc2F)c2cc(Cl)c(Cl)cc2N1 | 3.6 |  |
| Cc1cc([N+](=O)[O-])cc2c1NC(=O)CN=C2c1ccccc1 |  | Activity [3]: 8.12 |
| O=C1CN=C(c2ccccc2)c2ccc3ccccc3c2N1 | > 1000 |  |
| Cc1cc2c(cc1C)C(c1ccccc1)=NCC(=O)N2 |  | Activity [3]: 132 |
| CN1C(=O)CN=C(c2ccccc2F)c2cc3ccccc3cc21 | 55 | ED50 (Mus musculus [4]): 15 mg/kg; ED50 (Mus musculus [5]): 15 mg/kg |
| Cc1cc2c(cc1Cl)NC(=O)CN=C2c1ccccc1F | 14 | Activity [2]: 0 |
| Cc1cc(C)c2c(c1)C(c1ccccc1)=NCC(=O)N2 |  | Activity [3]: 792 |
| O=C1CN=C(c2ccccc2)c2cc(Cl)cc(Cl)c2N1 |  | Activity [3]: 8 |
| CN1C(=O)CN=C(c2ccccc2F)c2ccc3ccccc3c21 | 260 |  |
| O=C1CN=C(c2ccccc2F)c2c(ccc3ccccc23)N1 | > 1000 |  |
